Assay outcomes deposited in PubChem by several laboratories.
Only some compounds are listed: those with a hit (about 1.6% of all), similar ones and a draw of the others.
NR2E3 ag-1: NR2E3 agonists in two-hybrid cells, primary screen, cell-based, luminescence, CHO-S, Gal4-NCOR/VP16-NR2E3; luciferase; inhibition of corepressor binding, % at 3.98 µM; actives 0.35% (n = 360,000); AID 602229, 2012;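 active = inhibition above the mean of all tested compounds plus 3 SD, cut at about 70% in these data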;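 note: 0% = DMSO with NR2E3 transfected cells and 100% = cells lacking NR2E3 construct; higher means lower luciferase signal from less NR2E3 corepressor binding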
Target sequence (Q9Y5X4 whole entry, looked up, the tested form may be a part): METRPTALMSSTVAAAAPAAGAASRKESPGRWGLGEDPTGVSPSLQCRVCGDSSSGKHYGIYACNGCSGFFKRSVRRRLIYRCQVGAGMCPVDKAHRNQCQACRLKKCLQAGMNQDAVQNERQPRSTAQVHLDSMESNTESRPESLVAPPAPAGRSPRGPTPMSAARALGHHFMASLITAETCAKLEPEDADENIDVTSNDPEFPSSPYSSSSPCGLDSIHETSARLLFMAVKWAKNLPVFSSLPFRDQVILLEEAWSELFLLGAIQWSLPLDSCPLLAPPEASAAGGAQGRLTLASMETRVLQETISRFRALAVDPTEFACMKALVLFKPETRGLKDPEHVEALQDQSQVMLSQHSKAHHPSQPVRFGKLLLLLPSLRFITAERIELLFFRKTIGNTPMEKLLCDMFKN
PKA-R1A act: activators of PKA-R1A holoenzyme, primary screen, biochemical, fluorescence polarization, Cy5-IP20, bovine R1A, mouse PKAc. AID 504707, 2011. actives 0.083% (n = 340,000). activation, % at 11.4 µM. PKA-R1A dissociation; scaled: DMSO 0%, 113 µM cGMP 100%. cAMP-dependent protein kinase type I-alpha regulatory subunit (Bos taurus) + …;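 active = percent activation above the mean of all tested compounds plus 3 SD, cut at about 19% in these data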;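 note: higher means more PKAc released from R1A so a rise in polarization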
NR1D1 modulator: modulators of Rev-erb alpha DNA binding, primary screen, biochemical, FITC-DNA, fluorescence polarization, uHTS; Nuclear receptor subfamily 1 group D member 1 (Homo sapiens), P20393; Rev-erbα–FITC-DNA binding, 90 min; activity, % at 10 µM; actives 0.79% (n = 370,000); AID 1259318, 2017;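 active = activity above about 14%, limit read from the data; passing the limit was not always enough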;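 note: 0% = DMSO wells with 35 nM protein and 100% = DMSO wells with 750 nM protein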
PG9 Ab binder: binders of HIV-1 gp120 antibody PG9, primary screen, biochemical, TR-FRET | TR-FRET gp120-PG9 antibody binding | inhibition, % at 6.7 µM | actives 0.43% (n = 360,000); in the data active = inhibition above about 8.5%
PKA-R2B act: activators of PKA-R2B holoenzyme, primary screen, biochemical, fluorescence polarization, Cy5-IP20, human. activation, % at 11.4 µM. PKA-R2B holoenzyme dissociation; R2B truncated from residue 108, S112A mutant; 0% DMSO only, 100% 113 µM cGMP. actives 0.079% (n = 340,000);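 active = activation above a cutoff set at the mean over all compounds plus 3 SD, cut at about 18% in these data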;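 note: higher means more holoenzyme dissociation and a rise in polarization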
NR2E3 ag-2: inhibitors of NR2E3-RetCOR corepressor binding, primary screen, NR2E3 agonist project, biochemical, TR-FRET, GST-NR2E3, biotin-RetCOR | inhibition of corepressor binding, % at 4.78 µM | actives 0.12% (n = 320,000) | 1536-well;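 active = percent inhibition above the cutoff of mean plus 3 SD of all tested compounds, set per screening campaign, cut at about 20% in these data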;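 note: 0% = DMSO wells and 100% = biotin wells as full block of FRET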
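Material: NR2E3–RetCOR corepressor complex / Amount: 1.35 nM GST-NR2E3 / Medium: Tris pH 7.5 / Compound: single nominal compound dose of 4.8 µM / Incubation: 5 h at 4 °C / Technique: TR-FRET, Eu(K)-anti-GST donor, streptavidin-D2 acceptor, ex 340, em 617/671 nm / Read-out basis: percent loss of FRET ratio relative to control wells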
NR2E3 ag confirm: NR2E3 agonist confirmation in cells, cell-based, luminescence, CHO-S two-hybrid | shares compounds with NR2E3 ag-1 | CHO-S mammalian two-hybrid NR2E3-NCOR, luciferase luminescence | inhibition, % at 3.98 µM | actives 51% (n = 2,300);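 active = average inhibition above a cutoff equal to the mean inhibition of all tested compounds plus one SD, cut at about 70% in these data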;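 note: 0% = DMSO in NR2E3 cells and 100% = DMSO in cells lacking NR2E3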
GAL4-VP16 luc: GAL4-VP16 reporter modulators, confirmation, counter-screen for NR2E3 agonist project, cell-based, luminescence, CHO-S, high throughput; shares compounds with NR2E3 ag-1; CHO-S GAL4-VP16 luciferase reporter; inhibition, % at 3.98 µM; actives 29% (n = 2,300); AID 624379, 2012;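 active = mean inhibition above a cutoff equal to the average over all tested compounds plus one standard deviation, cut at about 70% in these data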;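 note: luciferase from a UAS reporter driven by GAL4-VP16 transactivation; 0% = DMSO with VP16-transfected cells and 100% = DMSO with cells lacking VP16; higher means less reporter light so more repression of VP16 activity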
Active calls of the source: *; · = no result given.

SMILES	NR2E3 ag-1	PKA-R1A act	NR1D1 modulator	PG9 Ab binder	PKA-R2B act	NR2E3 ag-2	NR2E3 ag confirm	GAL4-VP16 luc
Cc1ccc(NC(=S)/N=C(\N)Nc2nc(C)c3cc(C)ccc3n2)c(C)c1	37	-11	-3	0	-5	5	·	·
Cc1cc(/C=N/n2cnnc2)c(C)n1-c1ccc(OCc2ccc(Cl)cc2Cl)cc1	111*	2	·	·	-1	2	98*	89*
Cc1ccc(S(=O)(=O)Nc2ccc3nc(C)sc3c2)c(C)c1	67	6	1	1	-4	0	72*	64
CC(OC(=O)c1ccc(NC(=O)CC#N)cc1)C(=O)NC(c1ccccc1)c1ccccc1 (configuration not stated)	6	11	-3	0	3	·	·	·
Cc1cc(C2=NNC(=NC3CC3)SC2)c(C)n1-c1ccccc1F	94*	1	-7	2	-7	1	89*	91*
Cc1ccc(NS(=O)(=O)c2ccc(-n3cccn3)cc2)cc1C	57	-8	-2	1	0	4	59	52
CC(C)(C)C(=O)OC12CCCN(C1)/C(=C/c1cccc(Cl)c1)C2 (configuration not stated)	·	·	3	·	·	·	·	·
COC(=O)[C@]12C[C@H](CC(=O)N3CCCC3)C(=O)N(CCC3=CCCCC3)C1=C[C@H](C(C)C)O[C@@H]2C1CC1	·	·	-5	·	·	·	·	·
Cc1cc(Cl)ccc1OC(C)C(=O)Nc1ccc(C(=O)Nc2ccccc2C(=O)O)cc1 (configuration not stated)	53	6	2	-1	-17	4	10	32
COc1cccc(/C=N/Nc2nc(Nc3ccccc3)nc(-n3nc(C)cc3C)n2)c1O	95*	-16	6	-1	2	3	3	-22
C#CCNC(=O)C[C@@H]1C(=O)N(Cc2ccc(OC)cc2)/C2=C/CCCCC[C@@]21C(=O)OCC	·	·	-1	·	·	·	·	·
CC1Cc2cc(S(=O)(=O)NCCc3ccccc3)ccc2N1C(=O)C1CC1 (configuration not stated)	50	-11	1	-1	-9	-1	71*	57
COc1ccc(-n2c(COc3ccccc3)nnc2SCC(=O)Nc2ccccc2-c2ccccc2)cc1	·	·	-4	·	·	·	·	·
COCCNC(=O)C[C@H]1CC[C@H]2[C@@H](COc3ccc(NC(=O)Nc4cccc(F)c4)cc3C(=O)N2C)O1	·	·	12	·	·	·	·	·
CCOc1ccccc1-n1c(SCC(=O)Nc2ccccc2C(=O)O)nc2ccccc2c1=O	50	-4	-1	2	2	3	48	15
COC(=O)C1=CC(=O)C=C(OC)[C@@]12Oc1cc(C)cc(OC)c1C2=O	·	·	14	·	·	·	·	·
COc1cccc(CN(C)C(=O)c2cccc(S(=O)(=O)N3CCN(Cc4ccccc4)CC3)c2)c1OC	63	-2	6	0	-3	·	66	46
Nc1nc2c(nnn2C2CC(O)C(CO)O2)c(=O)[nH]1 (configuration not stated)	65	·	-10	0	·	·	-2	17
O=C(O)CSc1ncnc2c1sc1nc(-c3ccccc3)c3c(c12)CCC3	7	1	-3	0	-2	3	·	·
CN(C)c1ccc(S(=O)(=O)N2CCCCC2)cc1NC(=O)C1CSC2(C)CCC(=O)N12 (configuration not stated)	19	-7	3	1	2	-1	·	·
CCN(CC)S(=O)(=O)c1ccc(N2CCN(c3ccccc3OC)CC2)c(N)c1	105*	-2	-5	1	-16	2	93*	74*
C[C@@H]1COc2cc(F)ccc2S(=O)(=O)N1C	·	·	10	·	·	·	·	·
O=C(OC12CCCN(C1)/C(=C/c1ccc(Cl)cc1)C2)C1CCCC1 (configuration not stated)	·	·	5	·	·	·	·	·
O=C(CCc1ccccc1)N[C@H]1[C@@H](OC(=O)c2ccc([N+](=O)[O-])cc2)CCC[C@]12C(=O)N(Cc1ccccc1)c1ccccc12	·	·	4	·	·	·	·	·
COc1ccccc1-n1c(=O)oc2ccc(Cl)cc2c1=O	73*	11	-6	0	9	0	96*	55
SMILES	NR2E3 ag-1	PKA-R1A act	NR1D1 modulator	PG9 Ab binder	PKA-R2B act	NR2E3 ag-2	NR2E3 ag confirm	GAL4-VP16 luc
Cc1sc2nc(COC(=O)CNC(=O)c3cc(F)ccc3F)[nH]c(=O)c2c1C	·	·	-8	·	·	·	·	·
CC(=O)N1c2ccc(S(=O)(=O)NCCc3ccccc3)cc2CC1C (configuration not stated)	73*	-3	5	-3	-16	-1	55	50
CS(=O)(=O)N1CCC(C(=O)Nc2cccc(Cl)c2Cl)CC1	-10	-5	4	0	-5	4	·	·
CSc1ccc(S(=O)(=O)Nc2ccc(N3CCOCC3)c(Cl)c2)cc1	69	-7	0	-1	-2	-2	45	63
CCCCC[C@@H]1C=C(C(=O)O)[C@H](c2ccc(Cl)c(Cl)c2)N1S(=O)(=O)c1ccc(C)cc1	81*	5	-3	-1	2	·	71*	24
CCOc1ccc(C(=O)O/N=C(\N)c2ccccn2)cc1	52	-2	-5	0	1	·	-58	-126
CCOC(=O)N1C(=O)C[C@](Sc2ccc(OC)cc2)(C(=O)N2CCOCC2)[C@H]1c1ccc(OC)cc1	·	·	-1	·	·	·	·	·
COc1cccc2c1OC[C@@H](CO)[C@H]2N(C)C(=O)Nc1ccc(Cl)cc1Cl	49	-4	2	-2	-3	3	11	30
COc1cc(NS(=O)(=O)c2ccc(-n3cccn3)cc2)cc(OC)c1	51	-2	·	·	-6	·	55	47
Cc1nc2ccc(NS(=O)(=O)c3ccc(Br)cc3)cc2s1	85*	-12	-7	-1	0	1	97*	76*
COc1ccc2c(c1)CO[C@H]([C@H](O)CO)[C@H]2/C=C/c1ccccc1	·	·	15	·	·	·	·	·
CN(C)c1ccc(-c2nc3ncc(Cl)cc3[nH]2)cc1	·	·	-5	·	·	·	·	·
COc1ccc(-c2csc(NC(=O)Cc3cc(OC)c(OC)c(OC)c3)n2)cc1OC	48	3	-1	0	6	-2	10	44
